Screening results as filed in PubChem.
PAD4 inh: blocks human protein arginine deiminase 4 | Q9UM07 | recombinant PAD4, RCA probe fluorescence polarization | inhibition, % at 6.36 µM | 330,000 tested, 0.41% active | AID 485272;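 active means percent inhibition above a cutoff equal to the mean of all tested compounds plus 3 SD, cut at about 15% in these data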
Rin1-Abl PPI inh: human Rin1-Abl interaction inhibition; 360,000 tested, 0.4% active; inhibition, % at 7.35 µM; AID 588664; TR-FRET Rin1/Abl binding, biochemical; P00519+Q13671; in the data active means inhibition above about 5%, passing the limit was not always enough
GSTO1 inh: counter-screen for RBBP9 inhibitors: inhibitors of human GSTO1; recombinant GSTO1, activity-based probe fluorescence polarization; inhibition, % at 5.96 µM; 300,000 tested, 1.1% active; AID 1974;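 active means inhibition above the campaign mean inhibition plus 3 SD, cut at about 35% in these data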
Apaf1 inhib: blocks human Apaf-1 apoptosome activity | reconstituted apoptosome caspase-3 activity, DEVD-Rh110 fluorescence | inhibition, % at 20 µM | AID 489030 | 330,000 tested, 0.71% active | O14727; active means inhibition of at least 40% at 20 µM
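Material: reconstituted apoptosome with Apaf-1, cytochrome c, caspase-9, procaspase-3, dATP. Technique: Rh110 fluorescence intensity. Buffer or medium: pH 7.5 Hepes buffer with CHAPS, BSA, DTT. Times: 30 min plus 50 min, RT.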
UBC13 polyUb: human UBC13 polyubiquitination inhibition; UBC13 polyubiquitin chain formation, TR-FRET; inhibition, % at 20 µM; P61088; 330,000 tested, 0.47% active; in the data active means inhibition above about 45%, passing the limit was not always enough
UBC9 SUMO inh: inhibitors of human SUMOylation (UBC9) | P63279 | HTRF SUMOylation assay, SAE1/SAE2 + UBC9, in vitro | inhibition, % at 35 µM | 290,000 tested, 0.36% active; in the data active means inhibition above about 50%, passing the limit was not always enough
Rin1 Abl conf: confirmation of inhibitors of human Rin1-Abl interaction. shares compounds with Rin1-Abl PPI inh. TR-FRET Rin1-Abl binding, purified proteins. inhibition, % at 7.35 µM. 1,300 tested, 49% active
GFP quench: GFP fluorescence interference artifact; shares compounds with Rin1-Abl PPI inh; inhibitors/quenchers counterscreen; inhibition, % at 6.75 µM; 1,300 tested, 8.5% active; AID 602125;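 further: ABL1-eGFP fusion protein alone without its partner RIN1-SBP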
GFP quench DR: counter-screen for Rin1-Abl inhibitors: GFP quenchers, dose response | AID 602182 | 230 tested, under 10 active | shares compounds with Rin1-Abl PPI inh | GFP fluorescence interference/quenching counterscreen | IC50, µM; call rule not given here;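 further: ABL1-eGFP fusion protein alone without its RIN1 binding partner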
A number is an active result; . = inactive; ? = inconclusive; / = not tested or not shown. The list is not random: actives were taken first. Their share in the collection is about 2.2%. Unless noted, no stated cut-off is given here; in the data, active means inhibition above about 6.5%; inactive means the rest.

SMILES	PAD4 inh	Rin1-Abl PPI inh	GSTO1 inh	Apaf1 inhib	UBC13 polyUb	UBC9 SUMO inh	Rin1 Abl conf	GFP quench	others
CC[C@]12c3[nH]c4ccc(Cl)cc4c3CCN1C(=O)[C@@H](CC(=O)NCCCN(C)C)C[C@@H]2C(=O)N1CCN(C(=O)c2ccco2)CC1	.	21.9	/	.	/	/	21.7	.	GFP quench DR=.
CCCS(=O)(=O)NC(=O)C1(C)CCCN(C(=O)c2nc3ccccc3s2)C1 (configuration not stated)	/	.	/	/	/	/	/	/
CC(=O)Nc1ccc(Sc2ccccc2C(=O)Nc2ccc(F)cc2)cn1	.	.	.	.	.	.	/	/
CC(=O)Nc1nc(=O)c2ccccc2s1	.	.	.	.	.	.	/	/
Oc1c(Cl)cc(CN2CCOCC2)c2cccnc12	.	7.4	/	.	.	/	.	.
COc1ccccc1CNc1nc(Oc2cccc(F)c2)c2sccc2n1	/	.	/	/	/	/	/	/
COc1ccc(SCCCn2c(=O)c3c(ncn3C)n(C)c2=O)cc1	.	7.7	.	.	.	.	.	.
CCOC(=O)c1c(C)[nH]c(C)c1S(=O)(=O)NCC1CCN(Cc2ccccc2OC)CC1	.	.	.	.	.	.	/	/
COCCn1c(C)cc(C(=O)CSc2nnc(-c3cccnc3)n2-c2ccccc2F)c1C	.	10.2	.	.	.	.	.	.
COCCC1CCCCN1C(=O)c1ccc(OC2CCN(C(C)=O)CC2)c(OC)c1 (configuration not stated)	.	13	.	.	.	.	.	.
NC(=O)c1oc2ccccc2c1NC(=O)c1nc2ccccc2s1	.	.	.	.	.	.	/	/
COc1ccccc1CC(NC(C)=O)C(=O)NC1CCN(S(=O)(=O)c2ccc(NC(C)=O)cc2)CC1 (configuration not stated)	.	12.0	.	.	.	.	.	.
Cc1ccccc1C1c2[nH]c3ccccc3c2C[C@H]2C(=O)N(c3ccccc3C(=O)NCCCN3CCOCC3)C(=O)N12 (some centres not stated)	.	.	.	.	.	.	/	/
CSc1ccccc1OCc1cc(C(=O)NCCCn2nc(C)cc2C)no1	.	.	.	.	.	.	/	/
CC(=O)N(c1ccc2oc(=O)sc2c1)S(=O)(=O)c1cccs1	.	.	.	.	.	.	/	/
CC[C@]12c3[nH]c4ccc(OC)cc4c3CCN1C(=O)C(CC(=O)NCC13CC4CC(CC(C4)C1)C3)C[C@@H]2C(=O)N1CCN(C(=O)C2CC2)CC1 (some centres not stated)	.	19.4	/	.	/	/	23.8	.	GFP quench DR=.
O=C(O)c1ccc2nc(-c3ccco3)c(-c3ccco3)nc2c1	/	14	/	62	.	?	.	.
Cc1cccc(CNC(=O)C2CCC(=O)N(CC3CCCCC3)C2)c1 (configuration not stated)	/	.	/	/	/	/	/	/
Cc1ccc(C2C(C#N)=C(N)Oc3n[nH]c(-c4cccnc4)c32)o1 (configuration not stated)	.	.	.	.	.	.	/	/
CN(C(=O)CCc1nnc(-c2ccc(-c3ccccc3)cc2)o1)C1CCOCC1	.	8.8	.	.	.	.	.	.
OC[C@@H]1CN(Cc2ccc(-c3ccccc3)cc2)C[C@H](n2cnc3c(NC4CC4)ncnc32)O1	/	26	/	/	/	/	21	.	GFP quench DR=.
N#Cc1ccc(C(=O)N2CCC3CC2c2cc(-c4ccc(F)cc4)ccc23)cc1 (configuration not stated)	/	.	/	/	/	/	/	/
Cc1ccnc(NC(=O)c2ccc3c(c2)C(=O)N(CCC(C)C)C3=O)c1	.	.	.	.	.	.	/	/
COc1cc(O)c(C(C)=O)c(CC(=O)O)c1	.	19.8	.	.	.	.	25.4	.	GFP quench DR=.
O=C1CCC([N+](=O)[O-])C(c2ccc(Br)cc2)N1 (configuration not stated)	.	10.6	.	.	.	.	8.1	.
SMILES	PAD4 inh	Rin1-Abl PPI inh	GSTO1 inh	Apaf1 inhib	UBC13 polyUb	UBC9 SUMO inh	Rin1 Abl conf	GFP quench	others
O=c1[nH]c2ccccc2n1CCCSCCCn1c(=O)[nH]c2ccccc21	.	8.7	.	.	.	.	14.4	.
CC1(c2nnc(-c3ccncc3)o2)CC(c2ccc(Cl)cc2)=NO1 (configuration not stated)	.	17.0	.	.	.	/	22.9	.
O=C1NN(c2cccc(Br)c2)C(=O)/C1=C/c1cccs1	.	.	.	.	.	.	/	/
COc1cccc(C(=O)Nc2cccc(SC)c2)c1	.	6.3	.	.	.	.	.	.
O=C(CN1C(=O)NC2(CCCC2)C1=O)N1CCN(S(=O)(=O)c2ccc(Cl)c(C(F)(F)F)c2)CC1	.	.	.	.	.	/	/	/
COc1ccc(C2N(C(=O)C(F)(F)F)C(C)CN2S(=O)(=O)c2ccc(C)cc2)cc1 (configuration not stated)	.	.	.	.	.	.	/	/
CCC(C)N1C(=O)CCC1C(=O)N1CCN(c2ccccc2F)CC1 (configuration not stated)	.	5.3	.	.	.	.	.	.
C#CCOCCOCCOCCNc1nc(N2CCOCC2)nc(N2CCN(C(=O)[C@H](Cc3ccc(O)cc3)n3cc([C@@H](N)C(C)CC)nn3)CC2)n1 (some centres not stated)	.	11.2	.	.	.	.	14.3	.
COc1cc2c(C(=O)NCc3ccc(C)o3)cn(CC(C)C)c(=O)c2cc1OC	.	6.9	.	.	.	.	.	.
CC(C)(C)C1CCC(=NNc2nc3ccccc3[nH]2)CC1 (configuration not stated)	.	.	.	.	.	.	/	/
CCOc1ccc2c(c1)OC(c1ccc(OC)cc1)(C(F)(F)F)NC2=O (configuration not stated)	.	7.1	.	.	.	.	.	.
CC(=O)OCCN(CCCn1c(-c2ccncc2)nc2ccccc21)c1nc(CN2CCCCC2)cs1	.	8.4	.	.	.	.	.	.
CC(C)CNc1ncnc2c1ncn2[C@H]1CN(Cc2ccc(Cl)cc2)C[C@@H](CO)O1	/	18	/	/	/	/	10	.
COc1ccc(CNC(=O)c2cccc3c(-c4cnn(C)c4)coc23)cc1OC	/	11.7	/	/	/	/	.	.
COC(=O)c1ccc(CSc2nnc(CNC(=O)c3ccccc3F)o2)o1	.	8.5	.	.	.	.	11	.
COc1ccc(C(CNC(=O)COc2cc(C)ccc2Cl)N2CCCCC2)cc1 (configuration not stated)	.	13.7	.	.	.	/	.	.
CCOC(=O)N1CCC2(CC1)C(C#N)=C(N)OC1=C2C(=O)CC(C)C1 (configuration not stated)	.	17.3	.	.	.	.	.	.
O=C(N/N=C(\c1ccccc1)c1cccnc1)c1cc(O)ccc1O	.	/	.	.	.	.	/	/
COc1ccc(S(=O)(=O)NC(=O)C2(C)CCN2C(=O)CC2CC2)cc1 (configuration not stated)	/	.	/	/	/	/	/	/
